# Experimental data published in article PMC6955635 (Drug Design, Development and Therapy, 2020).
# Tests used:
# [1] = tested on: normotensive and hypertensive patients; conditions: 30 ng/kg/min, after 90 min of intravenous infusion; cited from earlier work
# healthy males [2] = assay: Clinical laboratory tests; assay type: in vivo, human; conditions: all AM doses, single- and multiple-dose studies
# healthy males [3] = assay: Adverse events, multiple-dose administration study; assay type: in vivo, human
# healthy males [4] = assay: Adverse events, single-dose administration study; assay type: in vivo, human; conditions: single 12-h iv infusion, n = 6, number of subjects (%)
# Outline: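 Randomized, double-blind, dose-escalation study in healthy Japanese men: 8 per group, 1:3 placebo (D-mannitol) versus test compound at 3, 9 or 15 ng/kg/min. Single continuous IV infusion over 12 h (±30 min), hospitalized from the day before to the day after. Each escalation followed safety review of the next-day results. AEs were monitored throughout, plus vital signs, labs, physical exams and 12-lead ECG at set times. Monitor ECG ran to 24 h post-dose.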
# [5] = Pharmacokinetics, plasma AM, single-dose administration study; assay type: in vivo, human; conditions: for AUC(0-t) / Cmax / Tmax / half-life: male, human, plasma, iv
# [6] = Pharmacokinetics, plasma AM, multiple-dose administration study; assay type: in vivo, human; conditions: for half-life: T1/2 (terminal plasma elimination half-life), Phoenix WinNonlin; for half-life / Tmax: multiple administration, 8-h iv infusion 15 ng/kg/min per day for 7 days, mean ± SD; for Tmax: Tmax (time to maximum measured plasma concentration)
# [7] = male, human, plasma, iv, 15 ng/kg/min, Day 1
# [8] = male, human, plasma, iv, 15 ng/kg/min, Day 7
compound,measurement,setting,value
CC[C@H](C)[C@H](NC(=O)[C@H](CCC(N)=O)NC(=O)[C@H](Cc1c[nH]cn1)NC(=O)[C@H](C)NC(=O)[C@H](CC(C)C)NC(=O)[C@H](CCCCN)NC(=O)[C@H](CCC(N)=O)NC(=O)[C@@H](NC(=O)[C@@H](NC(=O)[C@@H]1CSSC[C@H](NC(=O)CNC(=O)[C@H](Cc2ccccc2)NC(=O)[C@H](CO)NC(=O)[C@H](CCCNC(=N)N)NC(=O)[C@H](CC(C)C)NC(=O)CNC(=O)[C@H](CCC(N)=O)NC(=O)[C@H](Cc2ccccc2)NC(=O)[C@H](CC(N)=O)NC(=O)[C@H](CC(N)=O)NC(=O)[C@H](CCSC)NC(=O)[C@H](CO)NC(=O)[C@H](CCC(N)=O)NC(=O)[C@H](CCCNC(=N)N)NC(=O)[C@@H](N)Cc2ccc(O)cc2)C(=O)N[C@@H](CCCNC(=N)N)C(=O)N[C@@H](Cc2ccccc2)C(=O)NCC(=O)N[C@@H]([C@@H](C)O)C(=O)N1)[C@@H](C)O)C(C)C)C(=O)N[C@@H](Cc1ccc(O)cc1)C(=O)N[C@@H](CCC(N)=O)C(=O)N[C@@H](Cc1ccccc1)C(=O)N[C@H](C(=O)N[C@@H](CC(=O)O)C(=O)N[C@@H](CCCCN)C(=O)N[C@@H](CC(=O)O)C(=O)N[C@@H](CCCCN)C(=O)N[C@@H](CC(=O)O)C(=O)N[C@@H](CC(N)=O)C(=O)N[C@H](C(=O)N[C@@H](C)C(=O)N1CCC[C@H]1C(=O)N[C@@H](CCCNC(=N)N)C(=O)N[C@@H](CO)C(=O)N[C@@H](CCCCN)C(=O)N[C@H](C(=O)N[C@@H](CO)C(=O)N1CCC[C@H]1C(=O)N[C@@H](CCC(N)=O)C(=O)NCC(=O)N[C@@H](Cc1ccc(O)cc1)C(N)=O)[C@@H](C)CC)C(C)C)[C@@H](C)O [Adrenomedullin],Effect on BP,[1],clear decrease in BP
same,Changes in clinical laboratory test values,healthy males [2],no changes due to the direct effect of AM
same,"ECG abnormalities, including monitor ECG",healthy males [3]; 15 ng/kg/min 8 h per day for 7 days,not reported
same,Withdrawal from the study due to headache,"healthy males [3]; AM 15 ng/kg/min group, n = 6",one withdrawal
same,Any adverse event,healthy males [4]; high dose 15 ng/kg/min,2(33.3%)
same,Deaths,healthy males [4]; high dose 15 ng/kg/min,0
same,Diarrhea (gastrointestinal disorders),healthy males [4]; high dose 15 ng/kg/min,0
same,Headache (nervous system disorders),healthy males [4]; high dose 15 ng/kg/min,1(16.7%)
same,Palpitations (cardiac disorders),healthy males [4]; high dose 15 ng/kg/min,0
same,Serious adverse events,healthy males [4]; high dose 15 ng/kg/min,0
same,Severe adverse events,healthy males [4]; high dose 15 ng/kg/min,0
same,Treatment-related adverse events,healthy males [4]; high dose 15 ng/kg/min,2(33.3%)
same,Wenckebach type atrioventricular block (cardiac disorders),healthy males [4]; high dose 15 ng/kg/min,1(16.7%)
same,Any adverse event,healthy males [4]; low dose 3 ng/kg/min,0
same,Deaths,healthy males [4]; low dose 3 ng/kg/min,0
same,Diarrhea (gastrointestinal disorders),healthy males [4]; low dose 3 ng/kg/min,0
same,Headache (nervous system disorders),healthy males [4]; low dose 3 ng/kg/min,0
same,Palpitations (cardiac disorders),healthy males [4]; low dose 3 ng/kg/min,0
same,Serious adverse events,healthy males [4]; low dose 3 ng/kg/min,0
same,Severe adverse events,healthy males [4]; low dose 3 ng/kg/min,0
same,Treatment-related adverse events,healthy males [4]; low dose 3 ng/kg/min,0
same,Wenckebach type atrioventricular block (cardiac disorders),healthy males [4]; low dose 3 ng/kg/min,0
same,Any adverse event,healthy males [4]; medium dose 9 ng/kg/min,3(50.0%)
same,Deaths,healthy males [4]; medium dose 9 ng/kg/min,0
same,Diarrhea (gastrointestinal disorders),healthy males [4]; medium dose 9 ng/kg/min,0
same,Headache (nervous system disorders),healthy males [4]; medium dose 9 ng/kg/min,1(16.7%)
same,Palpitations (cardiac disorders),healthy males [4]; medium dose 9 ng/kg/min,0
same,Serious adverse events,healthy males [4]; medium dose 9 ng/kg/min,0
same,Severe adverse events,healthy males [4]; medium dose 9 ng/kg/min,0
same,Treatment-related adverse events,healthy males [4]; medium dose 9 ng/kg/min,3(50.0%)
same,Wenckebach type atrioventricular block (cardiac disorders),healthy males [4]; medium dose 9 ng/kg/min,2(33.3%)
same,Increase of Cmax compared to the basal concentration of AM,"[5]; high-dose AM group (15 ng/kg/min), single 12-h iv infusion",sevenfold
same,AUC(0-t),[5]; 3 ng/kg/min,0.163 ± 0.0212 ng·h/mL
same,Cmax,[5]; 3 ng/kg/min,0.01 ± 0.0011 ng/mL
same,Tmax,[5]; 3 ng/kg/min,9.3 ± 4.7 h
same,half-life,[5]; 3 ng/kg/min,1.04 ± 0.92 h
same,AUC(0-t),[5]; 9 ng/kg/min,0.295 ± 0.0521 ng·h/mL
same,Cmax,[5]; 9 ng/kg/min,0.0255 ± 0.0037 ng/mL
same,Tmax,[5]; 9 ng/kg/min,10.7 ± 1.6 h
same,half-life,[5]; 9 ng/kg/min,0.3 ± 0.2 h
same,AUC(0-t),[5]; 15 ng/kg/min,0.532 ± 0.0915 ng·h/mL
same,Cmax,[5]; 15 ng/kg/min,0.0504 ± 0.0093 ng/mL
same,Tmax,[5]; 15 ng/kg/min,10 ± 2.2 h
same,half-life,[5]; 15 ng/kg/min,0.23 ± 0.15 h
same,Accumulation of plasma AM,"[6]; after the end of the 7-day AM administration, 15 ng/kg/min 8 h per day",accumulation was not observed
same,Cmax,"[6]; male, human, plasma, iv, 15 ng/kg/min",0.0479 ± 0.0109 ng/mL
same,half-life,[6]; [7],0.45 ± 0.66 h
same,half-life,[6]; [8],0.17 ± 0.07 h
same,Tmax,[6]; [7],7.2 ± 1.1 h
same,Tmax,[6]; [8],6.8 ± 1.1 h
